Assays:
Cytochrome P450 1A2 = target: T1, Cytochrome P450 1A2 (Homo sapiens, UniProt P05177); assay: Inhibition of CYP1A2 (unknown origin); format: ADME
T1 sequence (P05177 whole entry): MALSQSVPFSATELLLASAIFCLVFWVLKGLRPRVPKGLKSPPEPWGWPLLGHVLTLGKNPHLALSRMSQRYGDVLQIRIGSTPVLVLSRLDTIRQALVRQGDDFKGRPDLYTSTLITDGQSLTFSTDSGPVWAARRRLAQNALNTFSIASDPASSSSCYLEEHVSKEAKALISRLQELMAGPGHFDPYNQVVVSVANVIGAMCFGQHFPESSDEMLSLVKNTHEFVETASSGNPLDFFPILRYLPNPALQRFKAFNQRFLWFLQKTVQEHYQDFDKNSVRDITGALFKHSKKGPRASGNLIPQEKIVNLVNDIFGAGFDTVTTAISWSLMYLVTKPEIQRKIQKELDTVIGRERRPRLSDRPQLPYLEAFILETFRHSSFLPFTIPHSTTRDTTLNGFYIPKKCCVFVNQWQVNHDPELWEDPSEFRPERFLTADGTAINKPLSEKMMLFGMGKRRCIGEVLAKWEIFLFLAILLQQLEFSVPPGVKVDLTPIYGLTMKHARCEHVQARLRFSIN

Cytochrome P450 2C9 = Cytochrome P450 2C9 (Homo sapiens, UniProt P11712); assay: Inhibition of CYP2C9 (unknown origin); format: ADME
Cytochrome P450 2D6 = Cytochrome P450 2D6 (Homo sapiens, UniProt P10635); assay: Inhibition of CYP2D6 (unknown origin); format: ADME
Rattus norvegicus = assay: Volume of distribution at steady state […] in Sprague-Dawley rat at 0.1 to 1 mg/kg, iv; format: ADME, organism-based; settings: in vivo
How it was run: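 IV pharmacokinetics in Sprague-Dawley rats at 0.1–1.0 mg/kg. CLp, elimination t½ and Vss derived.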

[1] = Brain to plasma permeability coefficient, Kp of the compound in Sprague-Dawley rat at 0.1 to 0.2 mg/kg, iv measured at 0.25 hrs post dose; format: ADME, organism-based
How it was run: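 Sprague-Dawley rats were dosed IV at 0.1–0.2 mg/kg, with brain and plasma sampled at 0.25 hr. Brain:plasma Kp was calculated, with Kp,uu where unbound fractions were available.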

[2] = Positive allosteric modulation of dog M4 receptor assessed as increase in acetylcholine-induced calcium mobilization; set-up: species or system Canis lupus familiaris
How it was run: (§1)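 M4 PAM concentration-response curves measured by calcium mobilization at the stated species' receptor. Potency reported as EC50/pEC50 and efficacy as % of acetylcholine maximum.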

[3] = Positive allosteric modulation of cynomolgus monkey M4 receptor assessed as increase in acetylcholine-induced calcium mobilization; set-up: species or system Macaca fascicularis; how it was run: as §1
[4] = target: Muscarinic acetylcholine receptor M1 (Homo sapiens, UniProt P11229); assay: Activity at human M1 receptor
[5] = target: Muscarinic acetylcholine receptor M2 (Homo sapiens, UniProt P08172); assay: Activity at human M2 receptor
[6] = target: Muscarinic acetylcholine receptor M1 (Rattus norvegicus, UniProt P08482); assay: Activity at rat M1 receptor
[7] = target: Muscarinic acetylcholine receptor M2 (Rattus norvegicus, UniProt P10980); assay: Activity at rat M2 receptor
[8] = target: Muscarinic acetylcholine receptor M3 (Rattus norvegicus, UniProt P08483); assay: Activity at rat M3 receptor
[9] = target: Muscarinic acetylcholine receptor M5 (Rattus norvegicus, UniProt P08911); assay: Activity at rat M5 receptor
Salmonella typhimurium [10] = assay: Mutagenicity in Salmonella typhimurium TA98 by mini-Ames test; format: toxicity; settings: salmonella enterica subsp. enterica serovar typhimurium
How it was run: (§2)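 Mini-Ames mutagenicity assay in Salmonella typhimurium strains TA98 and TA100, run with and without S9 metabolic activation.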

Salmonella typhimurium [11] = assay: Mutagenicity in Salmonella typhimurium TA100 in absence of S9 fraction by mini-Ames test; format: toxicity; settings: salmonella enterica subsp. enterica serovar typhimurium; how it was run: as §2
CYP2B6 = CYP2B6 (Homo sapiens, UniProt P20813); assay: Induction of CYP2B6 in cryopreserved human hepatocytes measured after 48 hrs; format: ADME, cell-based
How it was run: (§3)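 Cryopreserved human hepatocytes incubated for 48 hr, with enzyme activity as read-out. Induction expressed as EC50 and Emax.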

CYP3A4 = CYP3A4 (Homo sapiens, UniProt P08684); assay: Induction of CYP3A4 in cryopreserved human hepatocytes measured after 48 hrs; format: ADME, cell-based; how it was run: as §3
[12] = Oral bioavailability in rat at 10 mg/kg; format: ADME, organism-based; settings: in vivo
How it was run: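 Rat oral bioavailability from a 10 mg/kg solution dose. Separately, the HCl salt was dosed as a suspension.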

[13] = Ratio of unbound brain to plasma concentration in dog at 3 mg/kg, iv or po at 2 hrs post dose; format: ADME, organism-based, Canis lupus familiaris
How it was run: (§4)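 CNS penetration in dog by terminal study at 2.0 hr. Brain:plasma Kp, Kp,uu and unbound CSF:plasma ratio determined.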

[14] = Ratio of unbound CSF to plasma concentration in dog at 3 mg/kg, iv or po at 2 hrs post dose; format: ADME, organism-based, Canis lupus familiaris; how it was run: as §4
[15] = Drug metabolism in dog cryopreserved hepatocytes assessed as metabolite M1 formation; format: ADME, cell-based, Canis lupus familiaris, Hepatocyte
[16] = Drug metabolism in rat cryopreserved hepatocytes assessed as metabolite M1 formation; format: ADME, cell-based, Hepatocyte
[17] = Drug metabolism in cynomolgus monkey cryopreserved hepatocytes assessed as metabolite M1 formation; format: ADME, cell-based, Macaca fascicularis, Hepatocyte
[18] = Drug metabolism in human cryopreserved hepatocytes assessed as metabolite M1 formation; format: ADME, cell-based, Hepatocyte
[19] = Drug metabolism in cynomolgus monkey cryopreserved hepatocytes assessed as metabolite M2 formation; format: ADME, cell-based, Macaca fascicularis, Hepatocyte
[20] = Drug metabolism in rat cryopreserved hepatocytes assessed as metabolite M3 formation; format: ADME, cell-based, Hepatocyte
[21] = Drug metabolism in cynomolgus monkey cryopreserved hepatocytes assessed as metabolite M3 formation; format: ADME, cell-based, Macaca fascicularis, Hepatocyte
[22] = Drug metabolism in human cryopreserved hepatocytes assessed as metabolite M3 formation; format: ADME, cell-based, Hepatocyte
[23] = Drug metabolism in rat cryopreserved hepatocytes assessed as metabolite M4 formation; format: ADME, cell-based, Hepatocyte
[24] = Drug metabolism in cynomolgus monkey cryopreserved hepatocytes assessed as metabolite M4 formation; format: ADME, cell-based, Macaca fascicularis, Hepatocyte
[25] = Drug metabolism in human cryopreserved hepatocytes assessed as metabolite M4 formation; format: ADME, cell-based, Hepatocyte
[26] = Drug metabolism in rat cryopreserved hepatocytes assessed as metabolite M5 formation; format: ADME, cell-based, Hepatocyte
[27] = Drug metabolism in cynomolgus monkey cryopreserved hepatocytes assessed as metabolite M5 formation; format: ADME, cell-based, Macaca fascicularis, Hepatocyte
[28] = Drug metabolism in human cryopreserved hepatocytes assessed as metabolite M5 formation; format: ADME, cell-based, Hepatocyte
[29] = Drug metabolism in dog cryopreserved hepatocytes assessed as metabolite M5 formation; format: ADME, cell-based, Canis lupus familiaris, Hepatocyte
[30] = Drug metabolism in dog cryopreserved hepatocytes assessed as metabolite M6 formation; format: ADME, cell-based, Canis lupus familiaris, Hepatocyte
[31] = Drug metabolism in human cryopreserved hepatocytes assessed as metabolite M7 formation; format: ADME, cell-based, Hepatocyte
[32] = Drug metabolism in cynomolgus monkey cryopreserved hepatocytes assessed as metabolite M8 formation; format: ADME, cell-based, Macaca fascicularis, Hepatocyte
[33] = Drug metabolism in human cryopreserved hepatocytes assessed as metabolite M8 formation; format: ADME, cell-based, Hepatocyte
[34] = Glutathione reactivity in human hepatic microsomes assessed as GSH-adduct formation; format: ADME, Liver, Microsome
[35] = Unbound plasma concentration in human; format: ADME, cell-free
[36] = Unbound plasma concentration in rat; format: ADME, cell-free

Chain of Muscarinic acetylcholine receptor M2 (Homo sapiens, UniProt P08172) (P08172 whole entry): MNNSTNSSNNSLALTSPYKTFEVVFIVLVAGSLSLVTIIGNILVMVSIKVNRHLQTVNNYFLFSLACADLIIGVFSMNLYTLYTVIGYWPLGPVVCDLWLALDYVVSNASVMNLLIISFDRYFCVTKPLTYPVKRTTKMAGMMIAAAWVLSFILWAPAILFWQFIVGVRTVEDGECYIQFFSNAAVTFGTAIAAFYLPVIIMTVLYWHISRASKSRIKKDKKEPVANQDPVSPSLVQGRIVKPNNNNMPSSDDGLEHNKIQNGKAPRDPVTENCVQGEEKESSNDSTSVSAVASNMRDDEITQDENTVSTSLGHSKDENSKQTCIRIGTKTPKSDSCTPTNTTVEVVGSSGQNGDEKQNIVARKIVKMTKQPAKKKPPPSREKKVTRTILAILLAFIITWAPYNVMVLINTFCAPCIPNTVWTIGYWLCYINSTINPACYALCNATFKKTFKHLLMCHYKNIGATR
Chain of Cytochrome P450 2C9 (P11712 whole entry): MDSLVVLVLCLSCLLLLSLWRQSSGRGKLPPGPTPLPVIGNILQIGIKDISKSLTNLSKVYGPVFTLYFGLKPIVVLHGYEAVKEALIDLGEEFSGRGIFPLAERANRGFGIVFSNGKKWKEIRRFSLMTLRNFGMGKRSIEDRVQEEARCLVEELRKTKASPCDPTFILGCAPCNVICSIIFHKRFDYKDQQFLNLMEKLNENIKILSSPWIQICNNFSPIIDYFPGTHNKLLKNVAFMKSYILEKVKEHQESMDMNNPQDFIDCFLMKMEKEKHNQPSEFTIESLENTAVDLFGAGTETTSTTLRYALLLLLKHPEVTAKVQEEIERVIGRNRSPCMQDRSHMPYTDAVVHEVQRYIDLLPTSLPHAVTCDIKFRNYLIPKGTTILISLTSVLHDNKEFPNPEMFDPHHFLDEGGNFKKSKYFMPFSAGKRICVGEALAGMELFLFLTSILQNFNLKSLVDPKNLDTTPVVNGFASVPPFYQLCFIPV
Chain of CYP2B6 (P20813 whole entry): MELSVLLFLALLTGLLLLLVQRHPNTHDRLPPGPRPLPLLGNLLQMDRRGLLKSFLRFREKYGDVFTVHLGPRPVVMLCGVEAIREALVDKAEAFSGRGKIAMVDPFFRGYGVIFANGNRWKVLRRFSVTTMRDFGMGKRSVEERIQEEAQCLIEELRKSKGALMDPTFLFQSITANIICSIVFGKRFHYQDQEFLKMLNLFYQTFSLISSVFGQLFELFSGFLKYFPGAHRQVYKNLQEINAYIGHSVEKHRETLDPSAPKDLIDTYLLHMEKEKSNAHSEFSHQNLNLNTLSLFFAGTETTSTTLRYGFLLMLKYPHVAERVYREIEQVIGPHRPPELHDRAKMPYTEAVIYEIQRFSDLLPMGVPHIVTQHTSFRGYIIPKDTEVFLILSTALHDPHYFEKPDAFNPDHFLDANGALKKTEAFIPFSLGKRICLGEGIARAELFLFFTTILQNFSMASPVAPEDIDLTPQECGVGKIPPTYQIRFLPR
Chain of CYP3A4 (P08684 whole entry): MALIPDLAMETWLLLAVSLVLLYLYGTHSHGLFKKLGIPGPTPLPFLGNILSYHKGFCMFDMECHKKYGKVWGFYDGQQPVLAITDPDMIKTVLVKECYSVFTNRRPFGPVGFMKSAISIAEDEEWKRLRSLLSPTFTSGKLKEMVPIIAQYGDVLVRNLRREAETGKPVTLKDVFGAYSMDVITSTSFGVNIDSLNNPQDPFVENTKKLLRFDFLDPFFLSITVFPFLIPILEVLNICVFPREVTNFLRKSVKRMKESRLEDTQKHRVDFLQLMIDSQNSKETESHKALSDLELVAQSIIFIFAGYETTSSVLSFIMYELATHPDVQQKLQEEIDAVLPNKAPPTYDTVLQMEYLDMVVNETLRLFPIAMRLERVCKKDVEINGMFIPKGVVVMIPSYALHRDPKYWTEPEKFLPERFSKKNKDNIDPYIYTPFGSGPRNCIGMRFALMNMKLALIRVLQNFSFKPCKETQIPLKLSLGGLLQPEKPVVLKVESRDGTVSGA
Chain of Muscarinic acetylcholine receptor M1 (Homo sapiens, UniProt P11229) (P11229 whole entry): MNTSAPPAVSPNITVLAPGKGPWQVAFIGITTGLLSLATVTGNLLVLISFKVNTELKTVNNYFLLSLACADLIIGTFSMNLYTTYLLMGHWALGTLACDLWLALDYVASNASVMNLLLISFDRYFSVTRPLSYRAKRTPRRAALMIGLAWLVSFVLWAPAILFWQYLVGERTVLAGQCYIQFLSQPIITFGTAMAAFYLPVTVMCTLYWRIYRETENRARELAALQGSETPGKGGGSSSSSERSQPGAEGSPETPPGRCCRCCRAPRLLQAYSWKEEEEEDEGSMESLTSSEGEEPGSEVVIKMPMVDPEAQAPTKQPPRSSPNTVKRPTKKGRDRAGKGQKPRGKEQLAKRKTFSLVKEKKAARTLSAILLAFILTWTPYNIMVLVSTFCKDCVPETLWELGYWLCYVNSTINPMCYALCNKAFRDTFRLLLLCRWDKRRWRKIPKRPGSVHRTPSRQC
Chain of Muscarinic acetylcholine receptor M5 (P08911 whole entry): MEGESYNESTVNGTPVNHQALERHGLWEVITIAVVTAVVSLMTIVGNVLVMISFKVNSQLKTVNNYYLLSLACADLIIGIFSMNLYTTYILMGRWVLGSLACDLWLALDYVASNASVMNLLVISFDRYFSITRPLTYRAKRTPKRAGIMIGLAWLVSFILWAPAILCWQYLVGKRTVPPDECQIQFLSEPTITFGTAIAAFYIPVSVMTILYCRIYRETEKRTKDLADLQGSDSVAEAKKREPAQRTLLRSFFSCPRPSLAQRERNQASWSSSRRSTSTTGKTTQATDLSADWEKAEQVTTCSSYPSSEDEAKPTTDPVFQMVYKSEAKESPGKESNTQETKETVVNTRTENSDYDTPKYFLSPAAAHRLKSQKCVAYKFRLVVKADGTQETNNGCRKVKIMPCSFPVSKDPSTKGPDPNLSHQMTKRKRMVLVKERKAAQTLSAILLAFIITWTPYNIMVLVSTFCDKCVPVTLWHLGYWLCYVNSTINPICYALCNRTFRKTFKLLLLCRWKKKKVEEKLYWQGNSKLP
Chain of Muscarinic acetylcholine receptor M3 (P08483 whole entry): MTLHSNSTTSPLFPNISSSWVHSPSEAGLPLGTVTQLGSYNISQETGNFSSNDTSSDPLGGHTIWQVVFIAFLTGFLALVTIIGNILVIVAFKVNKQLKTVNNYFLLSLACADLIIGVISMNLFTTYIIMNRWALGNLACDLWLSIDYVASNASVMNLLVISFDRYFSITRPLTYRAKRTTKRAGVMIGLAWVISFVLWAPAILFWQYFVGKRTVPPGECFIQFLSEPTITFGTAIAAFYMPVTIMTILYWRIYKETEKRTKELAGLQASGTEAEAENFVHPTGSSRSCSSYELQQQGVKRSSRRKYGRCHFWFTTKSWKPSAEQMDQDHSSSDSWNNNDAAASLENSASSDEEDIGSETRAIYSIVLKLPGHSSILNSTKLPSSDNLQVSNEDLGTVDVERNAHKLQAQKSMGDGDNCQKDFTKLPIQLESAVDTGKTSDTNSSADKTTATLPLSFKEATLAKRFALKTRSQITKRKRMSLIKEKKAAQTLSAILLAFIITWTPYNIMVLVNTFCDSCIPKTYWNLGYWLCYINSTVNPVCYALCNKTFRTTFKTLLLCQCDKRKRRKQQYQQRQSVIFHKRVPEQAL
Chain of Muscarinic acetylcholine receptor M2 (Rattus norvegicus, UniProt P10980) (P10980 whole entry): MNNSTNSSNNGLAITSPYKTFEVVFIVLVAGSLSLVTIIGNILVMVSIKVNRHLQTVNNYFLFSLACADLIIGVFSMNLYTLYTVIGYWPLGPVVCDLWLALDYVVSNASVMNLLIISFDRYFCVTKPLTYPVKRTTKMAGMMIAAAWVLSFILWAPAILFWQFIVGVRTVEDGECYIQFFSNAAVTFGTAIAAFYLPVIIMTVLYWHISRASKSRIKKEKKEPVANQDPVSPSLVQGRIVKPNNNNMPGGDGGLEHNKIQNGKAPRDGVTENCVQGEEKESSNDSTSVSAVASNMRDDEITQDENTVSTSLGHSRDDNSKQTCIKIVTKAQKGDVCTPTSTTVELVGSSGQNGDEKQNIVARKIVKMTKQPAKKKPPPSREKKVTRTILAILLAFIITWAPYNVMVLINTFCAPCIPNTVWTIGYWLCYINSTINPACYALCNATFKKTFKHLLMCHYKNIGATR
Chain of Cytochrome P450 2D6 (P10635 whole entry): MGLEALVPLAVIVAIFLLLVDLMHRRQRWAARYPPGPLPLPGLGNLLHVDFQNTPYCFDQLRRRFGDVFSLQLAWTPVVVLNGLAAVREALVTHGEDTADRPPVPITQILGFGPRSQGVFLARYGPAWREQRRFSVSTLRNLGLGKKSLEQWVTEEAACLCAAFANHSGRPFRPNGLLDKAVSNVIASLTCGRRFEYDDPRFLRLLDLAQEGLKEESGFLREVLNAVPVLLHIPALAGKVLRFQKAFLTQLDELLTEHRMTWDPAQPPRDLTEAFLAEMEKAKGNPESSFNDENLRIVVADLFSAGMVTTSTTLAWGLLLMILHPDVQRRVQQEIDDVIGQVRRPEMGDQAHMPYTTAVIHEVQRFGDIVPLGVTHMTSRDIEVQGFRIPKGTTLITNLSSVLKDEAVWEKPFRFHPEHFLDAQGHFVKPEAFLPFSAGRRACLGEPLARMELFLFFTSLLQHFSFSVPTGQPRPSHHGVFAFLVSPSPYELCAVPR
Chain of Muscarinic acetylcholine receptor M1 (Rattus norvegicus, UniProt P08482) (P08482 whole entry): as the sequence (P11229 whole entry) above, with A5V, T254S, P309S, R320K, A337G, I413V counted along it

Cc1nnc2sc(C(=O)NCc3ccc(-c4cccnc4F)cc3)c(N)c2c1C
IC50 (Cytochrome P450 1A2): 11 µM | IC50 (Cytochrome P450 2C9): > 30 µM | IC50 (Cytochrome P450 2D6): 19 µM | Vdss (Rattus norvegicus): 0.34 L/kg | Kp [1]: 0.11 | EC50 [2]: 0.111 µM | pEC50 [2]: 6.95 | pEC50 [3]: 7.06 | EC50 [4]: > 30 µM | EC50 [5]: > 30 µM | EC50 [6]: > 30 µM | EC50 [7]: > 30 µM | EC50 [8]: > 30 µM | EC50 [9]: > 30 µM | Activity (Salmonella typhimurium [10]): Non-Toxic | Activity (Salmonella typhimurium [11]): Non-Toxic | EC50 at 48 h (CYP2B6): > 50 µM | EC50 at 48 h (CYP3A4): > 50 µM | bioavailability [12]: 61% | K(p,uu,brain) [13]: 2.6 | Kp uu at 2 h [14]: 4.8 | Drug metabolism [15]: Metabolite_Detected | Drug metabolism [16]: Metabolite_Detected | Drug metabolism [17]: Metabolite_Detected | Drug metabolism [18]: Metabolite_Detected | Drug metabolism [19]: Metabolite_Detected | Drug metabolism [20]: Metabolite_Detected | Drug metabolism [21]: Metabolite_Detected | Drug metabolism [22]: Metabolite_Detected | Drug metabolism [23]: Metabolite_Detected | Drug metabolism [24]: Metabolite_Detected | Drug metabolism [25]: Metabolite_Detected | Drug metabolism [26]: Metabolite_Detected | Drug metabolism [27]: Metabolite_Detected | Drug metabolism [28]: Metabolite_Detected | Drug metabolism [29]: Metabolite_Detected | Drug metabolism [30]: Metabolite_Detected | Drug metabolism [31]: Metabolite_Detected | Drug metabolism [32]: Metabolite_Detected | Drug metabolism [33]: Metabolite_Detected | Activity [34]: Not Active | fraction unbound [35]: 0.011 | fraction unbound [36]: 0.002

Reference: ChEMBL document CHEMBL4028836, “Optimization of M4 positive allosteric modulators (PAMs): The discovery of VU0476406, a non-human primate in vivo tool compound for translational pharmacology” (Bioorg Med Chem Lett, 2017)
